# High-throughput results as filed in PubChem.
# A selection: hits, their analogues and other compounds. The true share with any hit is near 12%.
# Rad51 HR inh: Rad51 (human) homologous recombination inhibition | Q06609 | hRad51 DNA strand exchange, fluorescence dequenching | inhibition, % at 10 µM | 0.085% of 200,000 active | AID 1385;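 active = inhibition above 40% at the single screening dose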
#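 Material: Human Rad51 nucleoprotein filaments preassembled on unlabelled ssDNA | Also added: Labelled 47-mer dsDNA for strand exchange | Dosing: Single dose, 10 µM final compound | Schedule: 30-min compound preincubation and 15-min exchange, both room temperature | Technique: Fluorescence dequenching at 485/520 nm | Measure: Percent inhibition relative to plate controls and blanks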
# CHOP inh: inhibitors of CHOP induction in ER stress response; inhibition, % at 10 µM; CHO-K1 CHOP-promoter luciferase, tunicamycin-induced, 15-18 h; 3.8% of 220,000 active; AID 2732;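 active = compounds that reduced the stress-induced luciferase reporter signal by more than about 70% of percent inhibition, limit read from the data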
# Lmaj promast: reduces viability of Leishmania major promastigotes; resazurin fluorescence viability; inhibition, % at 10 µM; 9% of 200,000 active; AID 1063;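 also: promastigotes grown with compound for 44 hours at 28 °C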
# PKD1 inh: inhibitors of human PKD1 kinase; Q15139; PKD1 kinase fluorescence polarization assay; 0.056% of 200,000 active; inhibition, % (test concentration not listed)
# Target sequence (Q15139 whole entry, looked up): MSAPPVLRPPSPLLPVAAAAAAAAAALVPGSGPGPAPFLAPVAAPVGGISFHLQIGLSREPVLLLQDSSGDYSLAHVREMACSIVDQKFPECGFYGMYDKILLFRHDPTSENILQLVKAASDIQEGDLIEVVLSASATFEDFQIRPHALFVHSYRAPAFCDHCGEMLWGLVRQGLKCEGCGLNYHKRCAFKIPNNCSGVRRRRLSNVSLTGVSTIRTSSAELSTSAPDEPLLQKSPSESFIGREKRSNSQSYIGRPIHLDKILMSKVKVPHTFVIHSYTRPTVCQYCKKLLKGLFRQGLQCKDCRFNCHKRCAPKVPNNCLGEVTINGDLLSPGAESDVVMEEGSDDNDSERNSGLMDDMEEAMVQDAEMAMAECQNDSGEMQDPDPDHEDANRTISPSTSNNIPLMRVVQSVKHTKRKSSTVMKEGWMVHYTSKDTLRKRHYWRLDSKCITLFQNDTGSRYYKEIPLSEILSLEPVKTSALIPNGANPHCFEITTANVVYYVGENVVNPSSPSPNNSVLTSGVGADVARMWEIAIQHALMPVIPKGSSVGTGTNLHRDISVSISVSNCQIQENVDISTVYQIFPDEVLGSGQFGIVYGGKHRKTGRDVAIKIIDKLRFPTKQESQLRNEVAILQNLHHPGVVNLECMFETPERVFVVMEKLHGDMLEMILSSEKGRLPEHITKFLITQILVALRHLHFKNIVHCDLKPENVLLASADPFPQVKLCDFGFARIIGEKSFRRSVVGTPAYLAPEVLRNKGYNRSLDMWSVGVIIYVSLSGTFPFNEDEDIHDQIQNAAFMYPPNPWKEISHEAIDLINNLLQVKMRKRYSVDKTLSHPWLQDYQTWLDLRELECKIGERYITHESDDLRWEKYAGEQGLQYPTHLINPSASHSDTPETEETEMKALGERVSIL
# Arbovirus inh: arbovirus infection inhibition. inhibition, % at 10 µM. arbovirus infection cell-based antiviral screen. AID 1251. 0.37% of 200,000 active; in the data active = inhibition above about 30%
# Wee1 degr inh: blocks degradation of human Wee1 kinase | P30291 | reporter increase, % at 5 µM | AID 1321 | 1.2% of 220,000 active | HeLa Luc-Wee1K328M stability, luciferase luminescence; 100% = proteasome inhibitor MG132 effect;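 active = activation above the mean of all tested compounds plus 3 SD, set per screening run, cut at about 8.8% in these data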;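 also: cells exposed to compound for 20 h before luminescence read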
# Numbers stand for hits; 0 = inactive; - = no result given. Rule as the data show it, unless noted: active = inhibition above about 50%; inactive = the rest.
SMILES,Rad51 HR inh,CHOP inh,Lmaj promast,PKD1 inh,Arbovirus inh,Wee1 degr inh
Cc1cc(/C=C2/SC(=S)N(c3ccc([N+](=O)[O-])cc3)C2=O)c(C)n1-c1cccnc1,-,71,91,0,0,0
Fc1ccc(-c2c[nH]c(=S)n2Cc2ccccc2)cc1,0,0,0,0,0,0
Cc1cc2c3c(c1)C1(SCC(=O)N1c1ccc(F)cc1)C(=O)N3C(C)(C)CC2C (configuration not stated),0,0,61.1,0,0,0
C/C(=N\NC(=O)CNc1cccc(C(F)(F)F)c1)c1cccc(Br)c1,0,0,0,0,0,0
O=C(c1ccccc1)c1cccc(NC(=O)c2ccc(Br)o2)c1,0,0,97.1,0,0,0
Cn1nnnc1SCc1ccc([N+](=O)[O-])cc1,0,0,0,0,0,0
Oc1ccccc1/C=N/Nc1cc(N2CCCC2)nc(N2CCCC2)n1,0,0,96,0,0,0
CCOc1cc(NC(=S)Nc2ccccc2)c(OCC)cc1NC(=O)c1ccccc1,0,0,88,0,0,0
COc1ccc2cc(C(=O)Nc3ccc(Cl)cc3)sc(=O)c2c1OC,-,0,0,0,0,0
O=C(CN1CCN(Cc2ccccc2)CC1)Nc1cccc(C(F)(F)F)c1,0,0,65,0,0,0
O=C(Nc1nc(-c2ccccc2)ns1)c1cccs1,-,0,0,0,30,0
COC(=O)c1cnn(-c2ccccc2)c1/C=N/NC(=S)Nc1ccc(Cl)cc1,0,0,-,-,-,0
CNC(=S)N(Cc1ccc(OC)cc1)Cc1cc2cccc(C)c2[nH]c1=O,0,0,57.0,0,0,0
COc1ccccc1N(CC(=O)N/N=C/c1ccc(C(=O)O)cc1)S(=O)(=O)c1ccc(C)cc1,0,0,-,-,-,9.0
CC(C)NC(=S)NCc1cccs1,-,0,0,0,0,0
Cc1ccc(C)c(N2CCN(C(=S)NC3CCCCC3)CC2)c1,0,79,58,0,0,0
CCOC(=O)C1(Cc2ccccc2C(F)(F)F)CCN(Cc2ccon2)CC1,0,0,-,-,-,0
Cc1cccc(/C(N)=N/OC(=O)COc2ccccc2Cl)c1,-,0,0,0,0,12
CCc1ccc(OCc2nnc(SCC(=O)Nc3cccc(C(=O)N4CCOCC4)c3)o2)cc1,0,0,0,0,0,0
COc1ccc(C(=O)C2CCCN(Cc3ccc4nonc4c3)C2)cc1F (configuration not stated),0,0,91,0,0,0
O=C(NCc1ccccc1)Nc1cccn(Cc2ccc(F)cc2)c1=O,-,0,0,0,0,0
Cn1ncc(N=Cc2c(O)ccc3ccccc23)c1C(=O)N1CCOCC1,0,-,0,0,-,0
COc1ccc2c(Cl)c(C(=O)NN3CCN(C)CC3)sc2c1,0,0,0,0,0,0
O=C(Nc1ccc(Cl)cc1)Nc1nnc(CSCc2ccccc2Cl)s1,0,0,0,0,0,0
O=C(NNC(=S)NC(=O)c1cccs1)c1ccc(NC(=O)c2ccccc2)cc1,0,0,99,0,0,0
SMILES,Rad51 HR inh,CHOP inh,Lmaj promast,PKD1 inh,Arbovirus inh,Wee1 degr inh
CC12CCC(C(=O)Nc3ccncc3)(CC1O)C2(C)C (configuration not stated),-,0,-,-,-,0
CCOC(=O)C1CCCN(CCC(=O)Nc2ccc3c(c2)CCC3)C1 (configuration not stated),0,0,89.5,0,0,0
NCC(O)(c1ccc(Cl)cc1)c1ccc(Cl)cc1,0,0,94.4,0,0,0
Cc1ccc(-c2cnc(NCc3cc4c(cc3[N+](=O)[O-])OCO4)n2C)cc1C,0,0,95,0,0,0
CCN(CC)S(=O)(=O)c1cccc(NC(=O)COc2ncnc3sccc23)c1,0,0,0,0,0,0
COc1ncccc1-c1nnn(-c2ccc(Cl)nc2)n1,0,0,0,0,0,9.7
O=c1c2ccccc2c(/C=N/c2ncn[nH]2)c(O)n1Cc1ccccc1,0,0,0,0,0,0
CCN(CC)c1ccc(NC(=O)COc2ccc(C)cc2)cc1,0,-,0,0,0,0
CN(C)CCOC(=O)C12CC3CC(C1)CC(C(=O)OCCN(C)C)(C3)C2,-,0,-,-,-,0
Cc1ccc(C(=O)N2CCN(c3ccc(NC(=O)COc4ccccc4C)cc3)CC2)cc1,0,0,0,0,0,0
O=C(CSc1nnc(-c2ccc(F)cc2)c2ccccc12)NCC1CCCO1 (configuration not stated),0,0,0,0,0,0
CC1CCCC2(C1)NC(=S)N(c1ccccc1)N2 (configuration not stated),0,0,84,0,0,0
CC(CC(=O)Nc1ccccc1C(F)(F)F)c1ccccc1 (configuration not stated),0,0,0,0,0,0
CC(C)CN(C(=O)CN1CCc2ccccc21)c1c(N)n(CC(C)C)c(=O)[nH]c1=O,0,0,0,0,0,0
COc1ccccc1N1CCN(C(=O)CCCN2C(=O)c3cccc4cccc(c34)C2=O)CC1,0,0,0,0,0,0
CN(C(=O)c1coc(=O)c2ccccc12)c1ccc(Br)cc1,0,0,0,0,39.5,0
O=[N+]([O-])c1cc(/C=N/O)ccc1Sc1ccccc1,0,0,78,0,0,0
CN1CCN(NC(=O)c2cc(-c3ccccn3)nc3ccccc23)CC1,0,0,0,0,0,0
Cc1nc2c(C)cccc2c2c1CCN2c1ccccc1F,0,0,-,-,-,0
O=C1C2C3C=CC(C4CC34)C2C(=O)N1/N=C/c1ccc(-c2ccc([N+](=O)[O-])cc2)o1 (configuration not stated),0,0,0,0,0,0
N#Cc1c(N2CCCCC2)nc(N)c2c(N)nc3c(c12)CC(CCl)O3 (configuration not stated),0,0,0,0,0,0
O=C(COC(=O)c1ccc[nH]c1=O)NC1CCCCC1,-,0,-,-,-,0
CC(C)(C)CC(=O)NC(=S)NCCc1ccccc1,0,70,90,0,0,0
CCc1cc2c(=O)c(-c3ccc4c(c3)OCCO4)c(C)oc2cc1OS(C)(=O)=O,0,0,0,0,0,0
Cc1cc(-n2c(C)cc(C(=O)CN3C(=O)NC4(CCCCC4C)C3=O)c2C)no1 (configuration not stated),0,0,79.2,0,0,0
CN(C)S(=O)(=O)c1cccc(NC(=S)N/N=C/C2CC=CCC2)c1 (configuration not stated),0,0,0,0,0,0
COc1ccc(OCC(=O)N2c3ccccc3CCc3ccccc32)cc1,-,0,0,0,0,0
CCOC(=O)C1(Cc2ccccc2C(F)(F)F)CCN(C(C)CSC)CC1 (configuration not stated),0,0,76,0,0,0
Cc1cc(C(=O)NNc2ccc(C(C)C)cc2)n(C(C)(C)C)n1,0,0,-,-,-,0
Cc1ccccc1Cn1c(=N)n(CC(=O)c2ccco2)c2ccccc21,0,0,86.4,0,0,0
